Screening data as filed in PubChem.
The list is not random: actives were taken first. Their share in the collection is about 2.6%.
rCAG RNA binder: r(CAG) repeat RNA binding; TO-PRO-1 dye displacement fluorescence; inhibition, % at 3 µM; actives 1.3% (n = 370,000); AID 651821;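 active = inhibition above the plate cutoff, the mean of all test compounds on that plate plus 3 SD, cut at about 35% in these data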;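 also: 0% = DMSO alone and 100% = 100 µM mitoxantrone as full dye displacement; higher means more dye released from RNA so lower well fluorescence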
NadD block: NadD (S. aureus) enzyme inhibition; actives 0.78% (n = 360,000); purified NadD enzyme, colorimetric absorbance read-out; inhibition, % at 20 µM; in the data active = inhibition above about 26%
HCV core dimer: HCV core protein dimerization inhibition; TR-FRET GST/Flag-core106 dimerization, 1536-well; inhibition, % at 5 µM; actives 0.33% (n = 300,000); AID 1899;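 active = inhibition above the mean of all tested compounds plus 3 SD, set per screening campaign, cut at about 45% in these data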
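Assay system – GST-tagged and Flag-tagged HCV core protein residues 1-106 · Quantity – core106 proteins, GST 13.5 nM and Flag 17 nM · Benchmarks – unlabelled core106 and no-GST-core106 wells · Read-out basis – percent inhibition of core106 dimerization signal · Detection – time-resolved FRET, ex 340 nm, em 617 and 671 nm · Schedule – 4 h at 22.5 °C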
ABHD5 PLIN5 PPI: inhibitors of human ABHD5-perilipin-5 interaction | Q00G26+Q8WTS1 | actives 0.78% (n = 360,000) | AID 602281 | inhibition, % at 4 µM | Split G. princeps luciferase complementation, luminescence, 4 h;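 active = inhibition above the mean inhibition across every tested compound plus 3 SD, cut at about 22% in these data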;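 also: 0% = DMSO only wells and the 100% control is not disclosed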
Target sequence (Q00G26 whole entry, looked up): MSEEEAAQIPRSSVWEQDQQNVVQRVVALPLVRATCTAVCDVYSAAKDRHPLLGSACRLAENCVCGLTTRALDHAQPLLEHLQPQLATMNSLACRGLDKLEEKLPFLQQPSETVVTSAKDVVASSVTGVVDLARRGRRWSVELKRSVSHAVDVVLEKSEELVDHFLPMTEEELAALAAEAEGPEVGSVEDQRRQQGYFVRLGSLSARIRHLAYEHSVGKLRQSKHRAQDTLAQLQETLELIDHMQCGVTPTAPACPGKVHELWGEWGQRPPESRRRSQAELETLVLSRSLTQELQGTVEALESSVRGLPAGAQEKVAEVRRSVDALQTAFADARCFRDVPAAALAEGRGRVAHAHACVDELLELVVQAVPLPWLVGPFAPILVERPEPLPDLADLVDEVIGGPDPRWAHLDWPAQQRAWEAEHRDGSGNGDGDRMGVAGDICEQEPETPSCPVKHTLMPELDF
Target sequence (Q8WTS1 whole entry, looked up): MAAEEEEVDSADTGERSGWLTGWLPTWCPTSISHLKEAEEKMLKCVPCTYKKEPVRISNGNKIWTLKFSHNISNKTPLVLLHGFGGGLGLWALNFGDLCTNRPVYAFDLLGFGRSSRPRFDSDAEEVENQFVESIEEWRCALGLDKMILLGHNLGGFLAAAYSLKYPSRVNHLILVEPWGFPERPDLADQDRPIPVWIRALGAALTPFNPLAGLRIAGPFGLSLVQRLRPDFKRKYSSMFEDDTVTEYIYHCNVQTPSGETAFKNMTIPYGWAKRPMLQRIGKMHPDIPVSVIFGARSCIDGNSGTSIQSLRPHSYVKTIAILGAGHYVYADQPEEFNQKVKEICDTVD
rCAG bind conf: r(CAG) RNA repeat binding, confirmation; shares compounds with rCAG RNA binder; TO-PRO-1 dye displacement fluorescence; inhibition, % at 3 µM; actives 70% (n = 4,300);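 active = inhibition above a per-plate cutoff, the mean inhibition of sample wells plus 3 SD, cut at about 35% in these data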;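 also: loss of TO-PRO-1 fluorescence as compound displaces dye from 1x1 AA loop RNA; 0% = DMSO only wells and 100% = 100 µM mitoxantrone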
dCAG dye counter: disrupts DNA CAG TO-PRO-1 complex, flagging rCAG hits | shares compounds with rCAG RNA binder | d(CAG) DNA oligo TO-PRO-1 dye displacement, fluorescence | inhibition, % at 3 µM | actives 94% (n = 4,300) | AID 652068;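 active = inhibition above its plate's cutoff, the mean test-well inhibition plus 3 SD, cut at about 4.8% in these data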;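 also: 0% = DNA dye mix with DMSO and 100% = 100 µM mitoxantrone; hits displace the dye from DNA and so lower well fluorescence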
DNA CAG DR: disrupts DNA CAG TO-PRO-1 complex in dose response | IC50, µM | shares compounds with rCAG RNA binder | AID 686960 | actives 20% (n = 250) | DNA CAG/GTC duplex TO-PRO-1 dye displacement fluorescence; in the data active = IC50 below about 10 µM
Starred values were filed as active, the others as inactive; i = inactive; · = not tested or not shown.

SMILES	rCAG RNA binder	NadD block	HCV core dimer	ABHD5 PLIN5 PPI	rCAG bind conf	dCAG dye counter	others
Cc1ccc(-n2c(SCC(=O)NNC(=S)Nc3ccccc3)nc3ccccc3c2=O)cc1	55.4*	13.4	-3.5	-8.3	42.2*	18.2*
CCCC[C@@H]1C=C(C(=O)O)[C@H](c2ccc(Cl)c(Cl)c2)N1S(=O)(=O)c1ccc(C)cc1	79.9*	3.6	·	-1.6	69.3*	33.9*
CC(=O)c1sc2nc(-c3ccccc3)cc(C)c2c1N	0.7	-7.9	-0.2	1.3	·	·
Cc1snc(S(=O)(=O)/C(C#N)=N/Nc2ccc(C(F)(F)F)cc2)c1C#N	68.1*	1.4	5.4	-8.3	77.6*	34.9*
c1ccc(-c2ccc(C3=Nn4c(nnc4-c4ccccc4)SC3)cc2)cc1	7.0	·	·	·	·	·
O=C(N=Nc1c(O)[nH]c2ccccc12)c1cc(NS(=O)(=O)c2cccs2)cc(NS(=O)(=O)c2cccs2)c1	67.2*	24.6	16.0	7.3	73.0*	35.4*
COC12CC(=O)C(C(C)=O)=C(O)C1(C)c1c(O)c(C)c(O)c(C(C)=O)c1O2 (configuration not stated)	54.8*	-2.3	·	-3.3	67.4*	30.3*
Clc1cccc(Cc2c(-c3cccc(Br)c3)nc3ccc(Cl)cn23)c1	44.7*	15.2	·	-1.2	25.6	9.9*
CCOC1=C2CN(S(=O)(=O)c3ccccc3)[C@@H](c3ccccc3)C[C@H]2[C@H]2C(=O)N(c3ccccc3)C(=O)[C@H]2C1	15.1	·	·	·	·	·
CC1CCc2onc(C(=O)O)c2C1 (configuration not stated)	0.1	0.8	2.6	1.6	·	·
O=C(c1ccc(F)cc1Cl)N(Cc1ccccn1)CC1CCCO1 (configuration not stated)	1.9	·	·	·	·	·
O=C(O)c1cccc(NC(CNS(=O)(=O)c2ccc(Cl)cc2)c2ccccc2)c1 (configuration not stated)	43.0*	10.7	13.2	-2.3	36.5*	11.3*
CN(c1ccc(O)cc1)c1nc(O)c(C2=c3ccccc3=NC2=O)s1	48.6*	6.0	-4.3	-1.7	17.8	9.2*
Cc1cccc(-c2cccc3c4c([nH]c23)[C@@H]2C[C@H](N(C)C(=S)NCCc3ccccc3)[C@H]([C@H](C)O)CN2CC4)c1	7.7	·	·	·	·	·
O=c1oc2ccccc2c(Nc2cccc3ccccc23)c1[N+](=O)[O-]	42.3*	0.5	8.8	7.0	45.0*	12.1*
COc1ccccc1Cc1c(-c2cccc(Cl)c2)nc2ccc(Br)cn12	38.0*	1.6	·	-1.6	22.2	4.2
O=C(CSc1nc2ccccc2s1)NNC(=S)Nc1ccc(Cl)cc1	58.2*	-0.6	7.7	-21.7	69.1*	30.3*
CC1=C/C(=C(\c2cc(C)c(O)c(Br)c2)c2ccccc2S(=O)(=O)O)C=C(Br)C1=O	49.3*	9.6	-182.7	-0.8	33.2	9.3*
Cc1ccc([N+](=O)[O-])cc1S(=O)(=O)Nc1cccc(S(=O)(=O)Nc2ccccc2C(=O)O)c1	45.8*	-3.6	·	7.2	37.6*	9.3*
Cc1ccc(Cl)cc1N1CCN(C(=O)Cc2c(C(=O)O)[nH]c3ccc(Cl)cc23)CC1	74.1*	21.9	24.5	-5.6	83.6*	54.8*
COc1ccccc1COc1ccc2c(C)c(CC(=O)O)c(=O)oc2c1C	37.0*	-2.4	10.0	-3.7	39.4*	10.3*
COc1ccc(-c2csc(Nc3ccc(S(=O)(=O)Nc4cc(C)on4)cc3)n2)cc1C	92.6*	19.5	26.2	-3.8	82.2*	42.6*
COc1ccc(/C=N\NC(=S)SCN2C(=O)C3CCC(C)(C2=O)C3(C)C)cc1 (configuration not stated)	5.9	18.5	19.0	-11.0	·	·
O=C(CC(CC(=O)c1ccc(Cl)cc1)c1ccccc1C(=O)O)c1ccc(Cl)cc1	42.3*	1.6	9.5	8.2	53.8*	12.6*
COc1cccc(C(C)(O)c2nc(-c3ccc(F)cc3OC)cs2)c1 (configuration not stated)	2.0	-10.3	·	-4.2	·	·
SMILES	rCAG RNA binder	NadD block	HCV core dimer	ABHD5 PLIN5 PPI	rCAG bind conf	dCAG dye counter	others
CCOC(=O)Cc1csc(NC(=O)Nc2cccc(Cl)c2)n1	53.2*	-2.1	-6.7	1.1	17.5	16.2*
CC1(C(=O)NS(=O)(=O)Cc2cccc(Cl)c2)CCN1C(=O)C1(c2ccc(Cl)cc2)CCC1 (configuration not stated)	13.8	3.4	·	2.7	·	·
O=C(Nc1cccc(S(=O)(=O)Nc2ccccc2Cl)c1)c1ccc(N2CCCC2)c([N+](=O)[O-])c1	61.1*	13.8	43.5	1.9	43.6*	21.5*
O=C(CSc1ccsc1[N+](=O)[O-])Nc1cccc(F)c1	35.2*	0.4	·	0.5	19.2	12.3*
O=C(Cc1csc(NC(=O)Nc2ccc(Cl)cc2)n1)NC1CCCC1	40.5*	2.6	-5.9	1.9	16.2	14.7*
O=C(OCC(=O)N1N=C(c2ccc(Cl)cc2)CC1c1ccco1)c1ccco1 (configuration not stated)	-4.0	1.7	16.7	1.4	·	·
CCCCC[C@@H]1C=C(C(=O)O)[C@H](c2ccc(Cl)cc2)N1S(=O)(=O)c1ccc(C)cc1	79.0*	7.7	·	1.3	64.4*	28.0*
CC(=O)C1=C(O)C(=O)N(c2cc(C(C)(C)C)on2)C1c1ccc(Br)cc1 (configuration not stated)	46.7*	18.2	5.0	-29.8	46.3*	13.3*	DNA CAG DR=i
CCCC(=O)OC[C@H]1CN(C2CCCC2)S(=O)(=O)c2c(Oc3ccccc3)cccc2O1	1.5	·	·	·	·	·
Cc1nn(-c2ccccc2)c2c1C(c1ccc(O)c(O)c1)N1C(=N2)C(Nc2ccccc2)=Nc2ccccc21 (configuration not stated)	18.2	18.4	38.8	-4.6	·	·
COc1ccccc1CNC(=O)CSc1ccc(C(=O)Nc2ccccc2OC)cc1[N+](=O)[O-]	5.7	3.6	24.8	-0.3	·	·
CCOc1cc(/C=C2\SC(=Nc3ccc(CC)cc3)NC2=O)ccc1OCC(=O)O	71.2*	17.3	17.2	2.0	47.2*	14.0*
CSc1ccc(C2C(C#N)=C(N)N(c3ccccc3)C3=C2C(=O)CCC3)cc1 (configuration not stated)	-1.8	9.3	26.1	-2.1	·	·
Cc1ccc(S(=O)(=O)/N=C2\C=C(NS(=O)(=O)c3ccccc3)C(=O)c3ccccc32)cc1	39.5*	13.3	·	-12.7	83.6*	51.2*
C/C(=N/NC(=O)c1cc2ccccc2cc1O)c1ccco1	50.9*	9.6	-18.9	5.8	10.6	9.0*
Cc1csc(NC(=O)COCC(=O)O)c1-c1nc2ccccc2s1	55.5*	1.4	3.7	3.8	43.2*	9.7*
Clc1cccc(Cc2c(C3CCCCC3)nc3ccc(Br)cn23)c1	35.9*	0.5	·	-6.5	23.1	2.9
CCOC(=O)Cc1csc(NC(=O)Nc2ccc(Cl)cc2)n1	39.8*	-5.7	-0.3	-4.5	43.2*	16.9*
Cc1[nH]c2ccccc2c1CC(=O)Nc1ccc(N(C)c2cccnc2)c(-c2cccc(Cl)c2)c1	14.3	·	·	·	·	·
O=C(NN=C1CCCC1)c1cc(-c2ccc(F)cc2)nc2ccccc12	14.7	2.3	-1.1	-4.2	·	·
CC(=O)N1CCN(c2ccc(NC(=O)c3ccc4ccccc4c3)cc2)CC1	-0.9	-7.2	-4.8	2.6	·	·
